Counter-ions that a name gives are not always drawn.
Legend:
PfENR [1] = molecular target: T1, PfENR (Plasmodium falciparum, UniProt Q9BJJ9); experiment: PfENR substrate kinetics; type: biochemical; settings: without NAD+ preincubation; for Km / kcat: substrate varied, other substrate held constant
PfENR [2] = molecular target: T1, PfENR; experiment: PfENR continuous inhibition assay; type: biochemical; settings: for PfENR inhibition in real-time assay: 25 μM of each candidate inhibitor, with and without NAD+ preincubation
[3] = molecular target: iodoacetamide-treated PfENR (Plasmodium falciparum, UniProt Q9BJJ9); experiment: Celastrol inhibition of iodoacetamide-treated PfENR; type: biochemical; settings: celastrol 50 μM
Outline: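 PfENR alkylated with 1 mM iodoacetamide in 100 mM ammonium bicarbonate, 60 min, 25 °C, dark; excess reagent removed by desalting column. Treated enzyme preincubated 45 min at 25 °C with test compound (final 50 μM), 50 μM NAD+, 20 mM Tris/HCl pH 7.4, 150 mM NaCl and 0.01% Triton-X. Activity tested with and without DMSO (5% of volume).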

[4] = test system: whole-cell blood-stage P. falciparum; settings: at 1 μM, cell culture; ref 33 (printed 32); cited from earlier work
PfENR [5] = molecular target: T1, PfENR; experiment: Reversibility of celastrol binding; type: biochemical; settings: incubation at 5 times the IC50 (15 μM), 45 min, 25 °C
[6] = test system: chloroquine-sensitive P. falciparum NF; settings: read-out: whole-cell IC50; cited from earlier work
[7] = Solubility under assay conditions; type: physicochemical; settings: PfENR assay reaction mixture
PfENR [8] = molecular target: T1, PfENR; settings: cited from earlier work

NC(=O)C1=CN([C@@H]2O[C@H](COP(=O)(O)OP(=O)(O)OC[C@H]3O[C@@H](n4cnc5c(N)ncnc54)[C@H](O)[C@@H]3O)[C@@H](O)[C@H]2O)C=CC1 [NADH]
Km (PfENR [1]): 240 ± 40 µM | kcat (PfENR [1]): 3.8 ± 1.0 s⁻¹

C/C=C/C/C=C/CCC(=O)[C@H]1O[C@H]1C(N)=O [cerulenin (CR), cerulenin]
PfENR inhibition in real-time assay (PfENR [2]): no PfENR inhibition

CC1=C(O)C(=O)C=C2C1=CC=C1[C@@]2(C)CC[C@@]2(C)[C@@H]3C[C@](C)(C(=O)O)CC[C@]3(C)CC[C@]12C [compound 1, celastrol]
inhibition of iodoacetamide-treated PfENR [3]: comparable to that of the untreated protein | growth inhibition of whole-cell blood-stage P. falciparum [4]: ≥ 70% | PfENR activity after incubation with inhibitor and 100-fold dilution (PfENR [5]): identical to the DMSO control | IC50 against PfENR (summary statement) (PfENR [2]): low-micromolar range | Ki (PfENR [2]): 5.3 µM | IC50 (PfENR [2]; IC50, PfENR inhibition, in the presence of 0.01% Triton-X): 3.4 µM | IC50 (PfENR [2]; IC50 against PfENR (summary statement)): ~5 µM | IC50 (PfENR [2]; average IC50, PfENR inhibition, with NAD+ preincubation (50 μM, 45 min, 25 °C)): 5.9 µM | IC50 (PfENR [2]; average IC50, PfENR inhibition, without NAD+ preincubation): 4.7 µM | inhibition mechanism (PfENR [2]; varied crotonyl-CoA at fixed NADH): noncompetitive inhibition | IC50 [6]: 560 µM

CC[C@@]1(O)C[C@H](O[C@H]2C[C@H](N(C)C)[C@H](O[C@H]3C[C@H](O)[C@H](O[C@H]4CCC(=O)[C@H](C)O4)[C@H](C)O3)[C@H](C)O2)c2c(cc3c(c2O)C(=O)c2c(O)cccc2C3=O)[C@H]1C(=O)OC [compound 2, aclacinomycin A (aclarubicin)]
PfENR inhibition in real-time assay (PfENR [2]): increase in absorbance relative to the DMSO and cerulenin controls | solubility [7]: ≤ 25 µM

CC(C)=CCC[C@]1(C)C=Cc2c(O)c3c(c(CC=C(C)C)c2O1)O[C@]12C(=C[C@@H]4C[C@H]1C(C)(C)O[C@@]2(C/C=C(/C)C(=O)O)C4=O)C3=O [compound 4, gambogic acid]
PfENR inhibition in real-time assay (PfENR [2]): no ENR inhibition

C/C=C/C(=O)SCCNC(=O)CCNC(=O)[C@H](O)C(C)(C)COP(=O)(O)OP(=O)(O)OC[C@H]1O[C@@H](n2cnc3c(N)ncnc32)[C@H](O)[C@@H]1OP(=O)(O)O [crotonyl-CoA, crotonyl coenzyme A trilithium salt]
Km (PfENR [1]): 170 ± 60 µM | kcat (PfENR [1]): 1.0 ± 0.2 s⁻¹ | kcat/Km ratio (PfENR [1]): 6000 ± 1100 M⁻¹ s⁻¹

Oc1cc(Cl)ccc1Oc1ccc(Cl)cc1Cl [triclosan (TCL), triclosan]
PfENR inhibitor potency (literature) (PfENR [8]): picomolar | PfENR inhibition in real-time assay (PfENR [2]): no change in NADH consumption

dihydroergotoxine [compound 3]
PfENR inhibition in real-time assay (PfENR [2]): no ENR inhibition

From paper PMC4807855 (Bioorganic & medicinal chemistry, 2014)
